pIC50: −log10 of the molar value.
Tests used:
Assay type in all cases: protein-complex assay
Integrin alpha-V/beta-3 [1] = biological target: T1, Integrin alpha-V/beta-3 (Homo sapiens, UniProt P05106+P06756); experiment: Inhibition of vitronectin binding to the purified immobilized vitronectin receptor (alpha v, beta 3).
Method in brief: (§1)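 Solid-phase microtiter assay. Purified integrin (GPIIb-IIIa or αvβ3) was coated at 1 μg/well overnight at 4 °C in Tris pH 7.4 buffer with CaCl2, then blocked with 35 mg/mL BSA for 2–3 h. Biotinylated fibrinogen or vitronectin (20 nM final) plus compound was incubated 3 h at room temperature. Bound ligand was detected with alkaline phosphatase anti-biotin antibody and pNPP at 405 nm.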

[2] = biological target: Integrin alpha-IIb/beta-3 (Homo sapiens, UniProt P05106+P08514); experiment: Inhibitory activity of fibrinogen binding to purified immobilized glycoprotein (fibrinogen receptor).
Sequence of Integrin alpha-IIb/beta-3 (P05106 27-788 limits assumed): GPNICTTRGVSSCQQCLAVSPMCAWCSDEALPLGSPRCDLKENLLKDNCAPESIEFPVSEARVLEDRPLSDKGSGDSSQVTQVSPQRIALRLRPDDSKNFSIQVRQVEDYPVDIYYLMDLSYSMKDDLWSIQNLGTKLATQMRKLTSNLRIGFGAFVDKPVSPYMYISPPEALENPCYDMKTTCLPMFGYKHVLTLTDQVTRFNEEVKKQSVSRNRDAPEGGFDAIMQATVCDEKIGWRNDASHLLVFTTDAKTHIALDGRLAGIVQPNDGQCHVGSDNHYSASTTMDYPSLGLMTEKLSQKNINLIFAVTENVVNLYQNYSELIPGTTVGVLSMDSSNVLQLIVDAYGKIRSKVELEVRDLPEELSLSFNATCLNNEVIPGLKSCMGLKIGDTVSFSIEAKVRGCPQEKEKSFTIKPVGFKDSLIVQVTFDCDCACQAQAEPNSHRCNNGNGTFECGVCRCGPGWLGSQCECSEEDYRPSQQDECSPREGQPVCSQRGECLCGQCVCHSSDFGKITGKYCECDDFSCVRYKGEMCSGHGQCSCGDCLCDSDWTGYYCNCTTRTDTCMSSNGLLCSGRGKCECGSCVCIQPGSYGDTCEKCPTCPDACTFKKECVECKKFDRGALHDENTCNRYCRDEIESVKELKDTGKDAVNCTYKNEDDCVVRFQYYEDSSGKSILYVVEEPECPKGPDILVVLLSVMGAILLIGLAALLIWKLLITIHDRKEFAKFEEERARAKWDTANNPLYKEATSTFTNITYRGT
Sequence of Integrin alpha-IIb/beta-3 (P08514 32-887 limits assumed): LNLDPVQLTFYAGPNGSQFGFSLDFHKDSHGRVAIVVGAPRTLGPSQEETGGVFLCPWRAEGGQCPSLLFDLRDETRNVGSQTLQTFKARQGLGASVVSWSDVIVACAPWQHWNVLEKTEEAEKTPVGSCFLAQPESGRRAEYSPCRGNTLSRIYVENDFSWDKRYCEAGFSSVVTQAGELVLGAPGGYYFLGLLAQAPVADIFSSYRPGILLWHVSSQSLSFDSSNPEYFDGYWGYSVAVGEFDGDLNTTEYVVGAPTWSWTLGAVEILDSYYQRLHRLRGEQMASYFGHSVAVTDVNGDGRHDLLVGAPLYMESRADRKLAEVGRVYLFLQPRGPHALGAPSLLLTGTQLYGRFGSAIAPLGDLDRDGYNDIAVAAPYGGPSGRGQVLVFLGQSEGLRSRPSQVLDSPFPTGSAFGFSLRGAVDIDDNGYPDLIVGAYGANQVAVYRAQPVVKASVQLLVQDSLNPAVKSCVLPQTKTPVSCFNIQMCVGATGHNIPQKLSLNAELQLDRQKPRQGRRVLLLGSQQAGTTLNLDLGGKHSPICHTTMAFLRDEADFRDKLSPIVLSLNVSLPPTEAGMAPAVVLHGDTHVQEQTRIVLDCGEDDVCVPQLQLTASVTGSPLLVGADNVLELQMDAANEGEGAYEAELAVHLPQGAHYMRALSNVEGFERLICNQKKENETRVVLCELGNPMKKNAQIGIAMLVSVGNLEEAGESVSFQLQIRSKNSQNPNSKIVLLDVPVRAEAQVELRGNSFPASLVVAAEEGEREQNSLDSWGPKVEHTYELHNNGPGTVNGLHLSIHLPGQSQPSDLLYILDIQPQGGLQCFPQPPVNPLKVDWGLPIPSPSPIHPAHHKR
Sequence of Integrin alpha-IIb/beta-3 (P08514 891-1039 limits assumed): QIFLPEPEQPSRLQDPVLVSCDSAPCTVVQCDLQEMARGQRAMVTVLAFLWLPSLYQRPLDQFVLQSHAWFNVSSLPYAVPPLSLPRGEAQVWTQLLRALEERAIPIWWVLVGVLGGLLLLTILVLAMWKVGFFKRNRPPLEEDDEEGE

Integrin alpha-V/beta-3 [3] = biological target: T1, Integrin alpha-V/beta-3; experiment: Inhibition of vitronectin binding to purified immobilized vitronectin receptor alpha v beta3; method in brief: as §1

T1 sequence (P05106 27-788 limits assumed): as the sequence (P05106 27-788 limits assumed) above
T1 sequence (P06756 31-889 limits assumed): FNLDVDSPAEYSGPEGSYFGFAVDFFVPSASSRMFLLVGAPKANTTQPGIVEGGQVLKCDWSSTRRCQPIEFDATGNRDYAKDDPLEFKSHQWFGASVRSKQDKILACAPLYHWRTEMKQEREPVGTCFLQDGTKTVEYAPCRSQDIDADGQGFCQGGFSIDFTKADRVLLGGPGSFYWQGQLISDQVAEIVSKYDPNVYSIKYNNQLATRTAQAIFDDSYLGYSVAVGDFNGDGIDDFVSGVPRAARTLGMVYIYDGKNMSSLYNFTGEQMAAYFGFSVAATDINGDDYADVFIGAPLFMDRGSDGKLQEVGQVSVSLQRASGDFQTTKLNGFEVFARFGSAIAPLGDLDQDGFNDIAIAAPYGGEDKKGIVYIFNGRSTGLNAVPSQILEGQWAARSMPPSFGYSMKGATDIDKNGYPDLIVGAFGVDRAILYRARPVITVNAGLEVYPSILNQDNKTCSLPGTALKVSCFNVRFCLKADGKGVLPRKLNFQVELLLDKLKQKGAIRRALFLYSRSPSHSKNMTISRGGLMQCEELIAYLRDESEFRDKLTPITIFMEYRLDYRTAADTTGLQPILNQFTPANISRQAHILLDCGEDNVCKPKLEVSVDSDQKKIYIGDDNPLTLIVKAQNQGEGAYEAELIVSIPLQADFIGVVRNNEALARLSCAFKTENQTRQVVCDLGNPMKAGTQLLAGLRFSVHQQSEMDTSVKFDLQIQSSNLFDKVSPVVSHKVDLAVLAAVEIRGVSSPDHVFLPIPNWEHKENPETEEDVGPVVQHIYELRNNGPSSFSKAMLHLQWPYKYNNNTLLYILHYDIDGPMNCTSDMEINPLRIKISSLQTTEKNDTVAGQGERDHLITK
T1 sequence (P06756 891-1048 limits assumed): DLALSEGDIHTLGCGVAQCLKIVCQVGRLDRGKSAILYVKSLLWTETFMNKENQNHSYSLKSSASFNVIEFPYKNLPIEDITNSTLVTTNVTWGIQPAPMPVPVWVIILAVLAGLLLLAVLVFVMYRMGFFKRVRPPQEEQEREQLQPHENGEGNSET

SMILES | pIC50 (Integrin alpha-V/beta-3 [1]) | pIC50 [2] | pIC50 (Integrin alpha-V/beta-3 [3])
N=C(N)c1ccc2oc(C(=O)NCCC(=O)NC[C@H](NS(=O)(=O)c3ccccc3)C(=O)O)cc2c1 | < 4.00 | 8.74 | 
C#CC(CC(=O)O)NC(=O)CCNC(=O)c1cc2cc(C(=N)N)ccc2o1 (stereo not given) | < 4.00 | 7.40 | 
N=C(N)c1ccc2oc(C(=O)NCCC(=O)NC[C@H](NS(=O)(=O)c3ccc(I)cc3)C(=O)O)cc2c1 | < 4.00 | 8.70 | 
COc1ccc(C(CC(=O)O)NC(=O)CCNC(=O)c2cc3cc(C(=N)N)ccc3o2)cc1OC (stereo not given) |  | 7.40 | 
N=C(N)c1ccc2oc(C(=O)NCCC(=O)NC(CC(=O)O)c3cc(F)ccc3F)cc2c1 (stereo not given) | < 4.00 | 6.90 | 
N=C(N)c1ccc2[nH]c(C(=O)N3CCC(C(=O)NC(CC(=O)O)c4ccccc4)CC3)cc2c1 (stereo not given) |  | 5.22 | 
N=C(N)c1ccc2oc(C(=O)NCCC(=O)NCCC(=O)O)cc2c1 | < 4.00 | 7.70 | 
N=C(N)c1ccc2oc(C(=O)NCCC(=O)NC(CC(=O)O)C(F)(F)F)cc2c1 (stereo not given) | < 4.00 | 7.40 | 
N=C(N)c1ccc2oc(C(=O)NCCC(=O)NC(CC(=O)O)c3cc(F)cc(F)c3)cc2c1 (stereo not given) | < 4.00 | 7.00 | 
CCCCS(=O)(=O)N[C@@H](CNC(=O)CCNC(=O)c1cc2cc(C(=N)N)ccc2o1)C(=O)O | < 4.00 | 8.70 | 
CN(C)c1cccc2c(S(=O)(=O)N[C@@H](CNC(=O)CCNC(=O)c3cc4cc(C(=N)N)ccc4o3)C(=O)O)cccc12 | < 4.00 | 8.70 | 
N=C(N)c1ccc2[nH]c(C(=O)Nc3cccc(C(=O)NC(CC(=O)O)c4ccccc4)c3)cc2c1 (stereo not given) |  | 4.30 | 
N=C(N)c1ccc2oc(C(=O)NCCC(=O)NC[C@H](N)C(=O)O)cc2c1 | < 4.00 | 7.40 | 
N=C(N)c1ccc2oc(C(=O)N3Cc4ccccc4CC3C(=O)NC(CC(=O)O)c3ccccc3)cc2c1 (stereo not given) |  | 6.30 | 
CC(C)(NC(=O)c1cc2cc(C(=N)N)ccc2[nH]1)C(=O)NC(CC(=O)O)c1ccccc1 (stereo not given) |  | < 4.00 | 
N=C(N)c1ccc2oc(C(=O)NCCC(=O)NC(CC(=O)O)c3ccc(F)c(F)c3)cc2c1 (stereo not given) | < 4.00 | 6.70 | 
CN(CC(=O)NC(CC(=O)O)c1ccccc1)C(=O)c1cc2cc(C(=N)N)ccc2[nH]1 (stereo not given) |  | 5.00 | 
CN(CCC(=O)NC(CC(=O)O)c1ccccc1)C(=O)c1cc2cc(C(=N)N)ccc2[nH]1 (stereo not given) |  | 7.70 | < 4.00
CCCCS(=O)(=O)NC(CNC(=O)CCNC(=O)c1c[nH]c2cc(C(=N)N)ccc12)C(=O)O (stereo not given) | < 4.00 | 8.70 | 
CCCCS(=O)(=O)NC(CNC(=O)CCNC(=O)c1[nH]nc2cc(C(=N)N)ccc12)C(=O)O (stereo not given) | < 4.00 | 8.70 | 

Second part, the compound after the results:

pIC50 (Integrin alpha-V/beta-3 [1]) | pIC50 [2] | pIC50 (Integrin alpha-V/beta-3 [3]) | SMILES
 | 5.00 |  | N=C(N)c1ccc2[nH]c(C(=O)NC(CC(=O)NC(CC(=O)O)c3ccccc3)C(F)(F)F)cc2c1 (stereo not given)
 | 6.00 |  | N=C(N)c1ccc2[nH]c(C(=O)NCCC(=O)NC(CC(=O)O)c3ccccc3)cc2c1 (stereo not given)
4.22 | 6.82 |  | N=C(N)c1ccc2oc(C(=O)NCCC(=O)NC(CC(=O)O)c3ccccc3)cc2c1 (stereo not given)
 | 5.00 |  | N=C(N)c1ccc2[nH]c(C(=O)NCC(=O)NC(CC(=O)O)c3ccccc3)cc2c1 (stereo not given)
< 4.00 | 6.82 |  | CN(CCC(=O)NC(CC(=O)O)c1ccccc1)C(=O)c1cc2cc(C(=N)N)ccc2o1 (stereo not given)
 | 6.00 |  | N=C(N)c1ccc2oc(C(=O)N3CCC[C@@H]3C(=O)NC(CC(=O)O)c3ccccc3)cc2c1 (stereo not given in full)
4.00 | 7.40 |  | N=C(N)c1ccc2oc(C(=O)NCCC(=O)NC(CC(=O)O)c3cccnc3)cc2c1 (stereo not given)
 | 6.52 |  | N=C(N)c1ccc2oc(C(=O)NCC(=O)NC(CC(=O)O)c3ccccc3)cc2c1 (stereo not given)
3.90 | 5.60 |  | CC(CC(=O)NC(CC(=O)O)c1ccccc1)NC(=O)c1cc2cc(C(=N)N)ccc2[nH]1 (stereo not given)
 | 6.40 |  | N=C(N)c1ccc2oc(C(=O)N3CCCC(C(=O)NC(CC(=O)O)c4ccccc4)C3)cc2c1 (stereo not given)
< 4.00 | 7.70 |  | CC(CC(=O)NC(CC(=O)O)c1ccccc1)NC(=O)c1cc2cc(C(=N)N)ccc2o1 (stereo not given)

From ChEMBL document CHEMBL1130274, “Fibrinogen receptor (GPIIb-IIIa) antagonists derived from 5,6-bicyclic templates. Amidinoindoles, amidinoindazoles, and amidinobenzofurans containing the N-alpha-sulfonamide carboxylic acid function as potent platelet aggregation inhibitors” (J Med Chem, 1997)
